ABHD5 PLIN5 PPI: ABHD5-PLIN5 protein interaction inhibition | inhibition, % at 4 µM | Q00G26+Q8WTS1 | AID 602281 | Split G. princeps luciferase complementation, luminescence, 4 h | 360,000 tested, 0.78% active;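 active means inhibition above the mean inhibition across every tested compound plus 3 SD, cut at about 22% in these data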;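 further: 0% = DMSO only wells and the 100% control is not disclosed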
Beta2AR agonist: activates human beta-2 adrenergic receptor causing internalization | Am2.2-beta2AR cells, FAP receptor internalization, flow cytometry | 340,000 tested, 0.43% active | response, % (test concentration not listed);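 active means response above a set limit, near 3 SD of response in nonfluorescent compounds, cut at about 42% in these data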
Target sequence (P07550 whole entry, looked up): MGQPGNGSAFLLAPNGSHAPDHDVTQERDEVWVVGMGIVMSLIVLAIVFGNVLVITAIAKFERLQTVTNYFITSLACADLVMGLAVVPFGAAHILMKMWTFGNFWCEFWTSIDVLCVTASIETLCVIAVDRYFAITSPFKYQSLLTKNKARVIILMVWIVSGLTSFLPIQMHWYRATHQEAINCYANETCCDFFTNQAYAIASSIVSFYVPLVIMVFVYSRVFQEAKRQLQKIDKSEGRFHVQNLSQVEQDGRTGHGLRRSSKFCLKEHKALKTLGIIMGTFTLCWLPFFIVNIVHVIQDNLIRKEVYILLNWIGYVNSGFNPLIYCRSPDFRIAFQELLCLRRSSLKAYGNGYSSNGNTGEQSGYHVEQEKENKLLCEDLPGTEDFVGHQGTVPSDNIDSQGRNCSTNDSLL
SENP1 inh: blocks the human SENP1 SUMO protease catalytic domain; Q9P0U3; 360,000 tested, 0.21% active; recombinant SENP1 catalytic domain, CyPet-SUMO1-YPet FRET cleavage; inhibition, % at 10 µM;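 active means inhibition at least 30% at 10 µM, raw YFP signal under a set limit, fluorescence ratio 0.5 to 1.5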;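 further: 0% = enzyme with DMSO and 100% = no enzyme wells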
Target sequence (Q9P0U3 419-644 limits assumed): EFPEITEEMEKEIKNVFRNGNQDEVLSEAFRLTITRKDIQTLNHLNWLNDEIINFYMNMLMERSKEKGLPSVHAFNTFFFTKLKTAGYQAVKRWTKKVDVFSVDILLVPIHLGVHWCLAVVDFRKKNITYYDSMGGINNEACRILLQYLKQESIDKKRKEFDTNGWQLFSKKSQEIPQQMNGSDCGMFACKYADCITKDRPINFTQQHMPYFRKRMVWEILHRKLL
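Material – human SENP1 catalytic domain · Input – SENP1 enzyme, 20 pM final · Compound dosing – single concentration of 10 µM compound, 0.5% DMSO final · Timing – enzyme reaction for 50 min at room temperature, dark · Measured by – FRET fluorescence in CFP and YFP emission channels · Control set – no-enzyme wells low, DMSO-plus-enzyme wells high control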
GRK2 aptamer HTS: inhibitors of human GRK2 displacing RNA aptamer; bead flow cytometry, FAM-aptamer displacement from GRK2; P25098; inhibition of aptamer binding, % at 10 µM; 330,000 tested, 0.59% active; AID 488847;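 active means inhibition of aptamer binding above 40%, roughly 3 SD of noise, on plates passing a quality check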;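 further: median bead fluorescence of bound FAM aptamer so fluorescent compounds give negative values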
NadD inh: inhibitors of Staphylococcus aureus NadD; purified NadD enzyme, colorimetric absorbance read-out; inhibition, % at 20 µM; 360,000 tested, 0.78% active; in the data active means inhibition above about 26%
GRK2 CP1: human GRK2 inhibition confirmation, cherry pick 1. bead-bound GRK2, FAM-aptamer displacement, flow cytometry. AID 504451. shares compounds with GRK2 aptamer HTS. 2,000 tested, 4% active. aptamer displacement, % at 10 µM;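 active means aptamer displacement above 40%, near three times the noise of non-fluorescent compounds, on plates passing quality checks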;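 further: negative values mostly reflect intrinsic compound fluorescence rather than true enhancement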
Aptamer quench: quenches fluorescent RNA aptamer, GRK2 hit artifact; shares compounds with GRK2 aptamer HTS; Fluorescent RNA aptamer beads, quenching, flow cytometry; active compounds read high; fluorescence change (kMESF span), kMESF (no concentration beside the values); 110 tested, under 10 active;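 active means compounds whose bead fluorescence drops by more than 37 kMESF across the dose range, marking them as dye quenchers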
Aptamer quench SP: aptamer fluorescence quenching in GRK2 counter-screen; shares compounds with GRK2 aptamer HTS; Carboxyfluorescein RNA aptamer on beads, flow cytometry quenching; active compounds read low; fluorescence response (% of DMSO), % at 10 µM; 2,000 tested, under 10 active;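 active means compounds that quench the bead-bound fluorescent RNA probe, cutting fluorescence to under half of the solvent control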;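 further: counterscreen run without GRK2 so only probe quenching by compound is measured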
Starred values were filed as active, the others as inactive; nt = not tested or not shown. This is a sample that favours compounds with a hit; in the whole collection about 2.5% have one here.

SMILES | ABHD5 PLIN5 PPI | Beta2AR agonist | SENP1 inh | GRK2 aptamer HTS | NadD inh | GRK2 CP1 | Aptamer quench SP | others
O=C(NC1CCCCC1)C(c1ccncc1)n1c(=O)c(-c2ccccc2)nc2ccccc21 (centres undefined) | 0 | nt | -3 | nt | nt | nt | nt
Cc1ccc(NC(=O)CCS(=O)(=O)c2cc3[nH]c(=O)c(=O)[nH]c3cc2C)cc1 | 2 | 1 | -1 | 3 | -3 | nt | nt
O=C(c1cccc(N2C(=O)C3C4C=CC(C4)C3C2=O)c1)N1CCN(c2ccccc2F)CC1 (centres undefined) | 5 | 0 | 3 | 1 | -8 | nt | nt
O=C(OCc1nnc(-c2ccccc2)o1)C1CC(=O)N(CCc2ccccc2)C1 (centres undefined) | 4 | 4 | 1 | 3 | -2 | 1 | 102
O=C(NC1CCCCC1)N1CCSC1=Nc1ccccc1 | 0 | 13 | 1 | 43* | 6 | 1 | 93
CCCCCOc1ccc(C(=O)CCC(=O)NC(C)c2ccc(S(N)(=O)=O)cc2)cc1 (centres undefined) | 2 | -6 | 0 | 1 | -2 | nt | nt
COc1ccc(NC(=O)c2cccc(N3C(=O)C4C5CCC(C5)C4C3=O)c2)cc1 (centres undefined) | 4 | 3 | -1 | 0 | -8 | nt | nt
CC1CCc2c(sc(NC(=O)c3ccc(-c4ccccc4[N+](=O)[O-])o3)c2C#N)C1 (centres undefined) | -2 | -3 | -1 | 73* | 8 | 3 | 94
COc1ccc(-c2ncncc2-c2csc(C)n2)c(O)c1OC | 1 | -8 | 1 | 0 | 0 | nt | nt
CCOCc1cnc(C)nc1NCC(=O)c1c(C)[nH]c2ccccc12 | 0 | 3 | -1 | 56* | 21 | -1 | 100
COc1cc(NS(=O)(=O)c2ccc(NC(=S)NC(=O)/C=C/c3ccc(OC)c(OC)c3)cc2)ncn1 | 2 | 7 | -16 | 0 | 26 | nt | nt
CCN(CC)CCOC(=O)C1(c2ccccc2)CCCC1 | -2 | -3 | 0 | 69* | -9 | 0 | 99
O=C(NCc1ccccc1Cl)c1ccc2nc([C@@H]3O[C@H](CO)[C@@H](O)[C@H]3O)[nH]c2c1 | 0 | nt | -1 | nt | 2 | nt | nt
COc1cc(/C=C2\SC(N)=NC2=O)cc(Cl)c1O | -1 | 16 | -3 | 0 | -2 | nt | nt
CC1CCCC(C)N1CCOc1cc(N)ccc1C#N (centres undefined) | 4 | -4 | 1 | nt | -49 | nt | nt
Cc1cccc(NC(=O)c2csnn2)n1 | 0 | -13 | 0 | 34 | -6 | -3 | 98
O=C(O)C1Nc2c(Cl)cc(Cl)c(Cl)c2C2C=CCC12 (centres undefined) | 1 | 19 | -9 | 59* | 24 | 6 | 136
O=C(OCC(=O)N1CCN(c2ccccc2)CC1)c1nc(Cl)ccc1Cl | -2 | -3 | 0 | 0 | -4 | nt | nt
O=c1[nH]n(-c2ccc(F)cc2)c2ncccc12 | -6 | 0 | 2 | 53* | -1 | 1 | 104
Cc1ccc(CS(=O)Cc2ccc(C(=O)NCc3ccccc3Br)o2)cc1 (centres undefined) | 3 | 5 | -3 | 0 | -1 | nt | nt
C[C@@H]1NC(=O)OC1c1ccco1 (some centres undefined) | -1 | -6 | 1 | 76* | -5 | 5 | 99
COC(=O)c1sc2ccccc2c1N | -1 | 3 | -15 | 0 | 1 | nt | nt
CCOC(=O)CC1=C(C(=O)OCC)C(c2cccnc2)C(C#N)=C(N)O1 (centres undefined) | 3 | -3 | -6 | 5 | 0 | nt | nt
O=C(COc1ccc(Cl)cc1Cl)N/N=C/C1CC=CCC1 (centres undefined) | -4 | -1 | 1 | 10 | -6 | nt | nt
Nc1cc(=O)[nH]c2ncnn12 | 6 | -3 | -3 | nt | 0 | nt | nt
SMILES | ABHD5 PLIN5 PPI | Beta2AR agonist | SENP1 inh | GRK2 aptamer HTS | NadD inh | GRK2 CP1 | Aptamer quench SP | others
C/C(CC1CC(C)OC1=O)=N\NC(N)=S (centres undefined) | 1 | 2 | 1 | 0 | 1 | nt | nt
CCOC(=O)Cc1nnc(Nc2cccc(C)c2)c2ccccc12 | 4 | 15 | 2 | 92* | -5 | 11 | 133
CNC(=O)COC(=O)c1ccccc1C(=O)c1ccc(Cl)c([N+](=O)[O-])c1 | 2 | 16 | 3 | nt | 2 | nt | nt
CCCn1c(N)c(C(=O)CN(C)CC(=O)Nc2ccc(F)cc2)c(=O)[nH]c1=O | 4 | 7 | -2 | 0 | -3 | nt | nt
CN(Cc1cn(C)nc1-c1ccccc1F)C1CCOC1 (centres undefined) | 2 | -9 | 1 | 0 | -3 | nt | nt
CCNC(=O)N1CCOCC1 | 6 | -7 | 2 | 45* | 3 | -6 | 100
COc1ccc(N2Cc3cccc(C(=O)O)c3C2=O)cc1 | 0 | 1 | 0 | 61* | 0 | 32 | 97
CCN1CCN(CC(=O)N2N=CCC2c2ccccc2)CC1 (centres undefined) | -12 | 5 | 0 | 100* | 4 | 0 | 100
Cc1sc2ncnc(NCCCN3CCCC3=O)c2c1C | 5 | 2 | 1 | 0 | 1 | nt | nt
O=C(Nc1ccccc1C(=O)O)c1cccc(F)c1 | 1 | -3 | -1 | 0 | -1 | nt | nt
O=C(NCCc1ccccc1)c1oc2ccccc2c1COc1ccccc1 | -8 | 0 | 3 | 69* | -3 | -4 | 98
COC(=O)C1CC(=O)N(c2ccc(C)cc2)C1 (centres undefined) | 5 | 5 | -2 | 94* | 0 | 1 | 98
C[C@@H]1CN([C@H](C)CO)C(=O)Cc2cc(NC(=O)Nc3ccccc3)ccc2O[C@@H]1CN(C)Cc1ccc2c(c1)OCO2 | 8 | 5 | -2 | 0 | 8 | nt | nt
CCOc1cc(/C=C2\NC(=S)N(c3c(C)n(C)n(-c4ccccc4)c3=O)C2=O)ccc1O | -3 | 5 | -18 | 0 | -3 | nt | nt
COc1cc2c(cc1NC(=O)c1cccc([N+](=O)[O-])c1)oc1ccccc12 | 0 | 7 | 3 | 92* | 1 | -23 | 105
O=C1C2C(c3ccccc3)CC=CC2[C@H](c2ccc3ccccc3c2)N1Cc1ccccc1 (some centres undefined) | -6 | 24 | -1 | 1 | 21 | nt | nt
